Data from ChEMBL document CHEMBL3351553 (J Med Chem, 2014).
Converted amounts (≈) assume the structure as drawn.

Legend:
Staphylococcus aureus = assay: Antimicrobial activity against Staphylococcus aureus UAMS1 incubated for 16 hrs by CLSI based method; type: functional; details: UAMS1, 16 h
DNA gyrase = DNA gyrase (Staphylococcus aureus, UniProt P0A0K8+P20831); assay: Inhibition of Staphylococcus aureus DNA gyrase assessed as reduction in enzyme-catalyzed supercoiling of relaxed circular pBR322 DNA by agarose gel electrophoresis; type: protein-complex assay
Outline: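 Recombinant S. aureus gyrase kit, 0.5 U enzyme, relaxed pBR322 (250 ng/μL) in 40 mM HEPES·KOH pH 7.6, 10 mM Mg acetate, 10 mM DTT, 2 mM ATP, 500 mM K glutamate, 0.5 mg/mL albumin; 37 °C, 30 min.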

[1] = Inhibition of Staphylococcus aureus topoisomerase 4 assessed as reduction in decatenation of kDNA at 100 to 500 uM by gel electrophoresis method
Outline: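 Compounds were in DMSO, with water or DMSO as vehicle controls. Reactions were stopped with STEB plus chloroform:isoamyl alcohol and run on 1% agarose TAE gels stained with ethidium bromide. IC50 was taken from densitometry against reactions with and without enzyme.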

DNA gyrase, sequence (P0A0K8 whole entry): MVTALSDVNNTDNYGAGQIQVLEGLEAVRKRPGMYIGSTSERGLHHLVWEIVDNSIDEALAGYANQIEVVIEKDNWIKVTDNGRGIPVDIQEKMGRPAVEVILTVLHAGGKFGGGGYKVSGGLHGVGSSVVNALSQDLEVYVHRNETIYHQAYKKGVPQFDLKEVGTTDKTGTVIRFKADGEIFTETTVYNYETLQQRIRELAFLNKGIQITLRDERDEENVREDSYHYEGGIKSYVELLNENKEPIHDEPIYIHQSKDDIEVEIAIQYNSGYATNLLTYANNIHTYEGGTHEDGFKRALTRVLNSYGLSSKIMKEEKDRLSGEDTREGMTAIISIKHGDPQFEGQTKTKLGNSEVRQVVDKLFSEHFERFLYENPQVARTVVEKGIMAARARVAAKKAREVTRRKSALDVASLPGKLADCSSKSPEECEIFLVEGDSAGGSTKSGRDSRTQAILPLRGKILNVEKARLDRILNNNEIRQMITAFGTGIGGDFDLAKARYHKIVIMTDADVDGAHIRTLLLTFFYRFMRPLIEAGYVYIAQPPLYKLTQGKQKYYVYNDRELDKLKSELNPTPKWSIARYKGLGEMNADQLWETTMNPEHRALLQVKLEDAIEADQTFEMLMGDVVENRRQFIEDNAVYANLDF
DNA gyrase, sequence (P20831 whole entry): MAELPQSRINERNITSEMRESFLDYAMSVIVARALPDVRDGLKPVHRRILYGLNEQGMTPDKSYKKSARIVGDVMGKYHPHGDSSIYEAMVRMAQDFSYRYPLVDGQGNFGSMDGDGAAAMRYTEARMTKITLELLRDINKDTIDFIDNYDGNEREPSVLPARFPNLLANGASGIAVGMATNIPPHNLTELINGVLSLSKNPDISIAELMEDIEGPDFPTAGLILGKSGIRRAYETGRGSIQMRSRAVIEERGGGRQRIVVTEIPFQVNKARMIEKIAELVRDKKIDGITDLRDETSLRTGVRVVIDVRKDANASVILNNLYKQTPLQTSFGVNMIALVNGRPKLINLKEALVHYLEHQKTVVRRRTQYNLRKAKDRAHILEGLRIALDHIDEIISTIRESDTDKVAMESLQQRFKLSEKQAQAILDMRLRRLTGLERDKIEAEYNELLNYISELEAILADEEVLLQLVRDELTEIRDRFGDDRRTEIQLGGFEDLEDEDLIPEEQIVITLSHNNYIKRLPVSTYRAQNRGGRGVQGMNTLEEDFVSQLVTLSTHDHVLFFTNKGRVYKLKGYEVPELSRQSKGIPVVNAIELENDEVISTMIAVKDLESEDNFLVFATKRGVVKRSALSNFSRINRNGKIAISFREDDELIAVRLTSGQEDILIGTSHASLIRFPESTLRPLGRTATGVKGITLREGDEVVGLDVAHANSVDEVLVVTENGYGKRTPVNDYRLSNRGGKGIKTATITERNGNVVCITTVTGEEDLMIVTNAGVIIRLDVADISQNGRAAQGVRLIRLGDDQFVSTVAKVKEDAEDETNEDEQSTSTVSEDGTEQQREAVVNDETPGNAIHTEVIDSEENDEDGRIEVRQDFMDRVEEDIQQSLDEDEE

| Structure (SMILES) | MIC (Staphylococcus aureus) | IC50 (DNA gyrase) | IC50 [1] |
| --- | --- | --- | --- |
| CC(C)(C)c1ccc(C(O)CCCN2CCC(C(O)c3ccccc3)CC2)cc1 (stereo not given) | > 256 mg/L | > 333 µM | – |
| CC(C)(C)c1ccc(C(O)CCCCN2CCC(C(O)(c3ccccc3)c3ccccc3)CC2)cc1 (stereo not given) | 16 mg/L (≈ 32.9 µM) | 100 µM | 133 µM |
| CC(C)(C)c1ccc(CCCCN2CCC(C(O)(c3ccccc3)c3ccccc3)CC2)cc1 | 8 mg/L (≈ 17.6 µM) | 93 µM | 320 µM |
| CC(C)(C)c1ccc(C(=O)CCCN2CCC(C(O)(c3ccccc3)c3ccccc3)CC2)cc1 [TERFENADONE] | 8 mg/L (≈ 17 µM) | – | 110 µM |
| COC(=O)c1cccc(CN2CCC(C(O)(c3ccccc3)c3ccccc3)CC2)c1 | > 256 mg/L | – | – |
| CC(C)(C)c1ccc([C@H](O)CCCN2CCC(C(O)(c3ccccc3)c3ccccc3)CC2)cc1 [R-TERFENADINE] | – | – | 110 µM |
| Cc1ccc(CN2CCC(C(O)(c3ccccc3)c3ccccc3)CC2)cc1 | 128 mg/L (≈ 345 µM) | – | – |
| COc1ccc(CCN2CCC(C(O)(c3ccccc3)c3ccccc3)CC2)cc1 | > 256 mg/L | > 333 µM | – |
| OC(c1ccccc1)(c1ccccc1)C1CCN(Cc2ccc(-n3cccc3)cc2)CC1 | 32 mg/L (≈ 75.7 µM) | – | – |
| O=C(O)c1ccccc1CN1CCC(C(O)(c2ccccc2)c2ccccc2)CC1 | > 256 mg/L | – | – |
| CC(C)(C)c1ccc(C(O)CCCN2CCN(C(c3ccccc3)c3ccccc3)CC2)cc1 (stereo not given) [TRENIZINE] | > 256 mg/L | – | – |
| OC(CCCN1CCC(C(O)(c2ccccc2)c2ccccc2)CC1)c1ccc(Cl)cc1 (stereo not given) | 64 mg/L (≈ 142 µM) | 133 µM | > 333 µM |
| CC(C)(C)c1ccc([C@@H](O)CCCN2CCC(C(O)(c3ccccc3)c3ccccc3)CC2)cc1 | – | – | 100 µM |
| Cc1cccc(CN2CCC(C(O)(c3ccccc3)c3ccccc3)CC2)c1 | 128 mg/L (≈ 345 µM) | – | – |
| COC(=O)c1ccccc1CN1CCC(C(O)(c2ccccc2)c2ccccc2)CC1 | > 256 mg/L | – | – |
| CC(C)(C)c1ccccc1CN1CCC(C(O)(c2ccccc2)c2ccccc2)CC1 | > 256 mg/L | – | – |
| OC(c1ccccc1)(c1ccccc1)C1CCN(Cc2cccc(-c3ccccc3)c2)CC1 | 64 mg/L (≈ 148 µM) | – | – |
| CC(C)(C)c1ccc(C(O)CCCN2CCC(Cc3ccccc3)CC2)cc1 (stereo not given) | > 256 mg/L | > 333 µM | – |
| COc1cccc(CN2CCC(C(O)(c3ccccc3)c3ccccc3)CC2)c1 | 128 mg/L (≈ 330 µM) | – | – |
| CC(C)(C)c1ccc(CCCN2CCC(C(O)(c3ccccc3)c3ccccc3)CC2)cc1 | 8 mg/L (≈ 18.1 µM) | 93 µM | 100 µM |

| Structure (SMILES) | MIC (Staphylococcus aureus) | IC50 (DNA gyrase) | IC50 [1] |
| --- | --- | --- | --- |
| CC(C)(C)c1cccc(CN2CCC(C(O)(c3ccccc3)c3ccccc3)CC2)c1 | 32 mg/L (≈ 77.4 µM) | – | – |
| N#Cc1ccc(CN2CCC(C(O)(c3ccccc3)c3ccccc3)CC2)cc1 | > 256 mg/L | – | – |
| OC(c1ccccc1)(c1ccccc1)C1CCN(Cc2cccc(C(F)(F)F)c2)CC1 | > 256 mg/L | – | – |
| CC(C)(C)c1ccc(OCCCN2CCC(C(O)(c3ccccc3)c3ccccc3)CC2)cc1 | – | 100 µM | > 333 µM |
| OC(c1ccccc1)(c1ccccc1)C1CCN(Cc2ccccc2-c2ccccc2)CC1 | > 256 mg/L | – | – |
| O=C(O)c1cccc(CN2CCC(C(O)(c3ccccc3)c3ccccc3)CC2)c1 | > 256 mg/L | – | – |
| OC(c1ccccc1)(c1ccccc1)C1CCN(CCc2ccc(-c3ccccc3)cc2)CC1 | 8 mg/L (≈ 17.9 µM) | 80 µM | 133 µM |
| N#Cc1cccc(CN2CCC(C(O)(c3ccccc3)c3ccccc3)CC2)c1 | > 256 mg/L | – | – |
| Cc1ccc(C(O)CCCN2CCC(C(O)(c3ccccc3)c3ccccc3)CC2)cc1 (stereo not given) | 128 mg/L (≈ 298 µM) | > 500 µM | > 333 µM |
| Oc1ccc(CN2CCC(C(O)(c3ccccc3)c3ccccc3)CC2)cc1 | 128 mg/L (≈ 343 µM) | – | – |
| OC(CCCN1CCC(C(O)(c2ccccc2)c2ccccc2)CC1)c1ccc(Br)cc1 (stereo not given) | 32 mg/L (≈ 64.7 µM) | > 500 µM | > 333 µM |
| CC(C)(C)c1ccc(CCN2CCC(C(O)(c3ccccc3)c3ccccc3)CC2)cc1 | 8 mg/L (≈ 18.7 µM) | 93 µM | 147 µM |
| CC(C)(C)c1ccc(C(=O)CN2CCC(C(O)(c3ccccc3)c3ccccc3)CC2)cc1 | > 256 mg/L | – | 247 µM |
| OC(c1ccccc1)(c1ccccc1)C1CCN(Cc2ccc(-c3ccoc3)cc2)CC1 | 32 mg/L (≈ 75.6 µM) | – | – |
| OC(c1ccccc1)(c1ccccc1)C1CCN(Cc2cccc(F)c2)CC1 | 128 mg/L (≈ 341 µM) | – | – |
| OC(c1ccccc1)(c1ccccc1)C1CCN(CCc2ccc(-c3ccncc3)cc2)CC1 | 32 mg/L (≈ 71.3 µM) | 93 µM | 227 µM |
| CC(C)(C)c1ccc(C(O)CCN2CCC(C(O)(c3ccccc3)c3ccccc3)CC2)cc1 (stereo not given) | 8 mg/L (≈ 17.5 µM) | 133 µM | 333 µM |
| OC(c1ccccc1)(c1ccccc1)C1CCN(CCc2ccc(Br)cc2)CC1 | 16 mg/L (≈ 35.5 µM) | 247 µM | 260 µM |
| OC(CCCN1CCC(C(O)(c2ccccc2)c2ccccc2)CC1)c1ccccc1 (stereo not given) | > 256 mg/L | > 500 µM | > 333 µM |
| OC(c1ccccc1)(c1ccccc1)C1CCN(Cc2ccccc2C(F)(F)F)CC1 | > 256 mg/L | – | – |
